Hits are enriched below; roughly 2.6% of the tested compounds scored in any of these assays.
SENP7 block: blocks the human protease SENP7; AID 434973; hit rate 1.5% among 330,000; recombinant SENP7, Z-RLRGG-aminoluciferin luminescence, 40 min; Q9BQF6; inhibition, % at 5 µM;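 active = inhibition above about 50% at the single test dose, limit read from the data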
UCH37 inh: inhibitors of human deubiquitinating enzyme UCH37; inhibition, % (concentration not given with the values); hit rate 0.33% among 330,000; AID 588478; purified proteasome/UCH37, Ub-AMC cleavage fluorescence; Q9Y5K5;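 active = mean inhibition over replicate wells above about 20%, limit read from the data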
Target sequence (Q9Y5K5 whole entry, looked up): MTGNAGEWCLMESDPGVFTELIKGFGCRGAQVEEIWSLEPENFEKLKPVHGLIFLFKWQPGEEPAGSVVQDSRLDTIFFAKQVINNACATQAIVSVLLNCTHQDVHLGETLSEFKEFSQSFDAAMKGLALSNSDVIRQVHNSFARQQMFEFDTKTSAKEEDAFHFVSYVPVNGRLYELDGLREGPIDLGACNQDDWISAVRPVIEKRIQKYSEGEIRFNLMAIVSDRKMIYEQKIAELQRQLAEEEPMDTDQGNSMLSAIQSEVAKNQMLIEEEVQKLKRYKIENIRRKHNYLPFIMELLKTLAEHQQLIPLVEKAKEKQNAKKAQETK
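Material: human UCH37 enzyme supplied as purified proteasome complex. Measure: % inhibition of Ub-AMC cleavage fluorescence. Medium: pH 7.4 Tris-HCl (50 mM) with ovalbumin, ATP-MgCl2, DTT. Times: 30 min preincubation with enzyme, 25 min cleavage at room temperature. Detection: AMC fluorescence intensity at 355/460 nm.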
SENP1 FRET inh: SENP1 (human) catalytic domain inhibition; recombinant SENP1 catalytic domain, CyPet-SUMO1-YPet FRET cleavage; inhibition, % at 10 µM; hit rate 0.21% among 360,000;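 active = inhibition at least 30% at 10 µM, raw YFP signal under a set limit, fluorescence ratio 0.5 to 1.5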
Target sequence (Q9P0U3 419-644 limits assumed): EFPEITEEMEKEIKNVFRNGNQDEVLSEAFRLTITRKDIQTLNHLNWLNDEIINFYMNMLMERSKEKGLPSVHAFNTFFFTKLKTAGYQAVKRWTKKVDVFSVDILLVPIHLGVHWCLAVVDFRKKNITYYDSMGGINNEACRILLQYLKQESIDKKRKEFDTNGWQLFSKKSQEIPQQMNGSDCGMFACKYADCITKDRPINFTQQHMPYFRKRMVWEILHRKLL
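Test system: human SENP1 catalytic domain; medium: Tris pH 8 buffer plus EDTA, NaCl, BME, BSA, NP40, catalase; incubation: 50 min reaction at room temperature; technique: FRET, CFP and YFP emission; controls: no-enzyme low control and enzyme-plus-DMSO high control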
SENP6 inh: inhibitors of human SENP6 protease; Q9GZR1; Recombinant SENP6 catalytic domain, aminoluciferin luminescence; inhibition, % at 10 µM; hit rate 1.8% among 330,000; AID 2599;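 active = inhibition above about 50% at the single tested dose, limit read from the data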
SENP8 block-1: inhibitors of human SENP8 protease; Q96LD8; recombinant SENP8, Nedd8 substrate fluorescence; inhibition, % at 20 µM; hit rate 0.64% among 360,000; AID 602440; in the data active = inhibition mostly above about 40%, no sharp cut-off; inactive = mostly below about 27%
SENP8 block-2: SENP8 protease inhibition; Q96LD8; inhibition, % at 10 µM; hit rate 1.2% among 330,000; purified SENP8, Z-RLRGG-aminoluciferin cleavage, luminescence; AID 2540; in the data active = inhibition above about 50%
SENP8 conf: human SENP8 inhibition, confirmed | hit rate 40% among 6,200 | Recombinant SENP8, Z-RLRGG-aminoluciferin luminescence, 60 min | inhibition, % at 12.5 µM | AID 488912 | shares compounds with SENP7 block;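 active = mean inhibition across replicates above about 50%, limit read from the data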
SENP6 confirm: confirmation of human SENP6 protease inhibitors; hit rate 58% among 6,200; AID 488915; shares compounds with SENP7 block; inhibition, % at 12.5 µM; recombinant SENP6, Z-RLRGG-aminoluciferin luminescence
SENP7 conf: confirmation of human SENP7 protease inhibitors; shares compounds with SENP7 block; recombinant SENP7, Z-RLRGG-aminoluciferin luminescence, 40 min; inhibition, % at 12.5 µM; hit rate 69% among 6,200
Casp3 SENP sel: inhibits human caspase-3 in SENP selectivity test | inhibition, % at 12.5 µM | shares compounds with SENP7 block | hit rate 60% among 6,200 | purified caspase-3, Z-DEVD-aminoluciferin luminescence, 60 min;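 active = mean inhibition above about 50%, limit read from the data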
SENP luc ctr: interferes with luciferase luminescence in SENP counter-screen | hit rate 39% among 6,200 | Pre-incubated SENP8/Z-RLRGG-aminoluciferin, luciferase luminescence interference | AID 488919 | shares compounds with SENP7 block | inhibition, % at 12.5 µM;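 active = mean inhibition above about 50% when retested at one dose, limit read from the data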
A number is an active result; . = inactive; / = no result given.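 The calls were made as follows, unless noted: active = mean inhibition above about 50% in the one-dose retest (limit read from the data); inactive = the rest.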

SMILES	SENP7 block	UCH37 inh	SENP1 FRET inh	SENP6 inh	SENP8 block-1	SENP8 block-2	SENP8 conf	SENP6 confirm	SENP7 conf	Casp3 SENP sel	SENP luc ctr
COc1cc(C=NNc2nc3ccccc3[nH]c2=O)ccc1O	/	.	/	/	/	/	/	/	/	/	/
CC(C)C=NNc1nc2c(c(=O)n(C)c(=O)n2C)n1C	/	.	/	/	/	/	/	/	/	/	/
Brc1ccc(-c2nc(N/N=C/c3cccnc3)c3ccccc3n2)cc1	90	/	.	90	.	85	.	.	.	.	.
O=C(O)c1cccc(Cn2c(Cl)c(C=NNC(=O)c3ccccc3O)sc2=O)c1	/	.	/	/	/	/	/	/	/	/	/
CCOc1ccc(N=Nc2c(N)[nH][nH]c2=O)cc1	72	.	.	76	.	65	57	61	90	88	.
CC(CCc1ccco1)=NNC(=O)CCC(=O)Nc1ccc(Br)cc1	/	.	/	/	/	/	/	/	/	/	/
Cc1cnc(NC(=O)c2cccs2)s1	57	.	.	69	.	.	62	60	86	84	.
O=C(Nc1nc2ccc(Br)cc2s1)c1ccco1	63	.	.	75	.	58	.	64	90	69	.
CN1/C(=C\C(=O)c2cccs2)C(C)(C)c2ccccc21	.	.	.	.	.	.	/	/	/	/	/
Cc1cc(C)c(O)c(-c2cc(C(=O)Nc3cccnc3)[nH]n2)c1	.	.	.	68.1	.	.	.	.	73.1	.	.
COc1ccc(/C=C/c2noc(-c3ccccc3O)n2)cc1	88.5	.	.	89.2	.	88.1	56.8	.	61.8	52.8	.
CCO/N=C(\N)c1[nH]ncc1Br	.	/	.	.	.	.	/	/	/	/	/
O=C(NN=Cc1c[nH]c2ccccc12)c1ccn(Cc2ccc(Cl)cc2Cl)n1	/	.	/	/	/	/	/	/	/	/	/
COc1ccc(Nc2nc3ccccc3c(=O)s2)c(OC)c1	.	.	.	.	.	.	/	/	/	/	/
C/C(C=NNc1nnc2c(n1)[nH]c1c(C)cccc12)=C\c1ccco1	/	.	/	/	/	/	/	/	/	/	/
COc1cccc(-c2nc3ccc([N+](=O)[O-])cc3o2)c1	94.6	.	.	.	.	.	.	55.9	72.9	.	.
Cc1ccc(NC(=O)c2cc3cccc([N+](=O)[O-])c3[nH]2)cc1	88.7	.	.	70.8	.	56.3	57.4	63.3	96.1	66.2	55.3
Cc1ccc(NC(=O)c2oc3ccccc3c2C)nc1	.	.	.	55	.	.	.	.	70	.	.
COc1cc(NC(=O)CC(C)=NNC(=O)C(=O)NCCO)c(OC)cc1Cl	/	.	/	/	/	/	/	/	/	/	/
COc1cc(/C=C/c2ccc3cccc(O)c3n2)cc(Cl)c1OC	55	.	.	58	.	.	.	.	.	.	.
Cc1cc(C)n(-c2nnc(C)n2N=Cc2ccccc2O)n1	/	.	/	/	/	/	/	/	/	/	/
CCOc1cc(/C=C2\C(=O)N(c3nc(-c4ccc(Br)cc4)cs3)N=C2c2ccccc2)ccc1O	.	.	.	51	.	.	.	.	.	.	.
COc1cccc(NC(=O)c2ncc(Cl)c(Cl)c2Cl)c1	90	.	.	70	.	87	.	89	101	91	.
Cc1ccc(N/C=C/C(=O)c2cccs2)cc1	93.2	.	.	92.8	.	94.2	79.3	97.2	101.2	95.0	69.8
Cc1cc(C(=O)NN=Cc2ccc(-c3cccc(Br)c3)o2)n[nH]1	/	.	/	/	/	/	/	/	/	/	/
SMILES	SENP7 block	UCH37 inh	SENP1 FRET inh	SENP6 inh	SENP8 block-1	SENP8 block-2	SENP8 conf	SENP6 confirm	SENP7 conf	Casp3 SENP sel	SENP luc ctr
COc1ccc(C=NNC(=O)c2ccco2)cc1OCc1ccccc1	/	.	/	/	/	/	/	/	/	/	/
COc1cc(C=NNc2ccc(C(=O)O)cc2)ccc1O	/	.	/	/	/	/	/	/	/	/	/
CCNC(=S)NN=C(C)c1cccc(C(F)(F)F)c1	/	.	/	/	/	/	/	/	/	/	/
CC1CCCC(C)N1N=Cc1cccc(Br)c1 (stereo not drawn)	/	.	/	/	/	/	/	/	/	/	/
O=C(Nc1cccc(Cl)c1)c1ccc(OC(=S)N2CCOCC2)cc1	79	.	.	.	.	.	.	.	78	.	.
O=C(Nc1ccc(COc2ccccc2)cc1)c1cccc([N+](=O)[O-])c1	62.5	.	.	.	.	.	.	.	.	.	.
Cc1cnc(NC(=O)COc2ccccc2Cl)s1	92	.	.	90	.	77	66	91	99	90	.
Cn1c(=O)c2c(ncn2CCC(=O)NN=Cc2cccnc2)n(C)c1=O	/	.	/	/	/	/	/	/	/	/	/
O=C(/C=C/Nc1ccccc1F)c1cccs1	100.0	.	.	95.8	.	96.2	97.2	99.8	102.8	97.5	96.6
COc1cc(SC)ccc1C(=O)NNC(=O)c1cc(C)oc1C	97.5	.	.	97.9	.	93.9	97.6	98.6	102.6	98.3	92.6
CN(C)C=Nc1sc2c(c1C#N)CCCCC2	/	.	/	/	/	/	/	/	/	/	/
COc1ccc2c(c1)CC/C(=C\c1ccc(OC)c(Cn3cccn3)c1)C2=O	.	.	.	.	.	.	/	/	/	/	/
CC(C)NC(=O)COc1ccc(/C=N/NS(=O)(=O)c2ccccc2)cc1	.	/	.	.	.	.	/	/	/	/	/
Cc1cccc(C=Nn2c(C)cc(C)c(C#N)c2=O)c1	/	.	/	/	/	/	/	/	/	/	/
CC(C)CCNC(=O)c1cn(CC(C)C)c(=O)c2c1c1ccccc1n2C	.	.	.	.	.	.	/	/	/	/	/
N/C(=N\OC(=O)c1ccc(Cl)cc1)c1[nH]ncc1Br	100	.	.	100	.	96	98	98	101	98	98
CC(C)Cn1cc(C(=O)NCc2cccs2)c2c3ccccc3n(C)c2c1=O	62	.	.	.	.	.	.	.	.	.	.
COC(=O)c1ccc(CSc2nc3ccccc3o2)cc1	91	.	.	85	.	87	.	91	100	80	65
COc1ccc(NC(=O)c2cc(F)cc(F)c2)cc1Cl	.	.	.	.	.	.	/	/	/	/	/
COc1ccc(C(=O)N=c2sc3c(C)ccc(OC)c3n2C)cc1OC	89.4	.	.	83.9	.	75.7	.	.	.	.	.
CCOC(=O)c1[nH]c2cc(OC)c(OC)cc2c1N	.	.	.	.	.	.	/	/	/	/	/
COc1ccccc1N1CCN(N=Cc2cccc(Cl)c2)CC1	/	.	/	/	/	/	/	/	/	/	/
CCOc1ccc(-c2nc(CCl)cs2)cc1	.	.	.	51.6	.	.	53.6	69.7	90.6	66.9	.
NC(=O)CSc1nc(C2CC2)nc2sc3c(c12)CCCC3	68	.	.	75	.	74	.	.	.	.	.
